According to article PMC3306481 (Clinical Cancer Research, 2012):
Like-named read-outs stand apart in the source and are kept apart here.

Tests used:
[1] = for Maximum tolerated dose (MTD): 21-day cycles (DL 7)
[2] = system: refractory solid tumors and lymphoid malignancies; assay: Phase I trial: tumor response by RECIST 1.0; assay type: in vivo, human
[3] = Veliparib plasma pharmacokinetics; assay type: in vivo, human
Procedure, shortened: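 The oral test compound was dosed once daily at 20–60 mg with oral alkylator 50 or 100 mg daily. Plasma was sampled pre-dose and 0.5, 1, 1.5, 2, 3, 4, 6, 8 and 24 h post-dose on cycle 1 day 1 and on the last dosing day (7, 14 or 21). Blood was spun at 1,000 × g and plasma held at -70°C. Levels were read by LC-MS validated to FDA guidelines. Days were compared by two-tailed paired exact Wilcoxon test, with P < 0.05 taken as significant.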

[4] = system: poly(ADP-ribose) (PAR), a product of PARP; assay: PAR levels in tumor biopsies; assay type: in vivo, human; settings: all five patients with paired pre- and post-dose biopsies, after 7 or 21 days of treatment; with cyclophosphamide
γH2AX = γH2AX levels in circulating tumor cells; assay type: in vivo, human; settings: day 2 of cycle 1; of nine patients with detectable CTCs; with cyclophosphamide
Procedure, shortened: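 During cycle 1, patients took the oral test compound once daily (20–60 mg) with daily oral alkylator (50 or 100 mg). Circulating tumour cells were scored for γH2AX positivity by a validated immunofluorescence assay run to standard operating procedures and compared with each patient's baseline.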

[5] = high-dose veliparib, preclinical model; cited from earlier work
[6] = studies conducted with veliparib; cited from earlier work
PARP = settings: 24 hours after a single 50 mg dose; phase 0 trial; cited from earlier work

Structure (SMILES)	Maximum tolerated dose (MTD) ([1]; cyclophosphamide daily with veliparib 60 mg daily) [mg]	Total No. of cycles ([2]; partial response, patient 15, breast cancer, dose level 5, with cyclophosphamide) [cycles]	Patients with prolonged stable disease among patients with known BRCA mutations ([2]; thirteen patients with known BRCA mutations, with cyclophosphamide)	Patients with partial response ([2]; veliparib with metronomic cyclophosphamide, 35 patients enrolled, RECIST 1.0)	Changes in PK parameters between baseline and day 7, 14, or 21 ([3]; co-administered metronomic cyclophosphamide)	half-life ([3]; human, plasma, oral) [h]	PK behavior of veliparib at DL 5 compared with other DLs ([3]; three patients on DL 5 (100 mg cyclophosphamide))	Decrease in PAR levels in tumor biopsies [4]	Patients with an increased percentage of γH2AX-positive CTCs (γH2AX)	Tolerability of the study regimen ([1]; in vivo)	Maximum tolerated dose (MTD) ([1]; veliparib daily with cyclophosphamide 50 mg daily) [mg]	Seizures [5]	Cardiac toxicity related to study drug [6]	Inhibition of PARP activity in tumor biopsies (PARP)
O=P1(N(CCCl)CCCl)NCCCO1 (centres unmarked) [cyclophosphamide]	50	–	–	–	–	–	–	–	–	–	–	–	–	–
C[C@]1(c2nc3c(C(N)=O)cccc3[nH]2)CCCN1 [veliparib, Veliparib]	–	4	three	Seven	No statistically significant changes	5 ± 1.5	not different	greater than 80%	Seven	well tolerated	60	caused seizures	no indication of cardiac toxicity	greater than 48%
